Source: ChEMBL document CHEMBL1124374, “Enkephalinase inhibitors. 1. 2,4-Dibenzylglutaric acid derivatives” (J Med Chem, 1989)
The source made the active and inactive calls.

How the values were obtained:
[1] = target: T1, Neprilysin (Rattus norvegicus, UniProt P07861); test: Inhibition of enkephalinase activity in synaptic membranes prepared from rat striatum; type: cell membranes
T1 sequence (P07861 whole entry): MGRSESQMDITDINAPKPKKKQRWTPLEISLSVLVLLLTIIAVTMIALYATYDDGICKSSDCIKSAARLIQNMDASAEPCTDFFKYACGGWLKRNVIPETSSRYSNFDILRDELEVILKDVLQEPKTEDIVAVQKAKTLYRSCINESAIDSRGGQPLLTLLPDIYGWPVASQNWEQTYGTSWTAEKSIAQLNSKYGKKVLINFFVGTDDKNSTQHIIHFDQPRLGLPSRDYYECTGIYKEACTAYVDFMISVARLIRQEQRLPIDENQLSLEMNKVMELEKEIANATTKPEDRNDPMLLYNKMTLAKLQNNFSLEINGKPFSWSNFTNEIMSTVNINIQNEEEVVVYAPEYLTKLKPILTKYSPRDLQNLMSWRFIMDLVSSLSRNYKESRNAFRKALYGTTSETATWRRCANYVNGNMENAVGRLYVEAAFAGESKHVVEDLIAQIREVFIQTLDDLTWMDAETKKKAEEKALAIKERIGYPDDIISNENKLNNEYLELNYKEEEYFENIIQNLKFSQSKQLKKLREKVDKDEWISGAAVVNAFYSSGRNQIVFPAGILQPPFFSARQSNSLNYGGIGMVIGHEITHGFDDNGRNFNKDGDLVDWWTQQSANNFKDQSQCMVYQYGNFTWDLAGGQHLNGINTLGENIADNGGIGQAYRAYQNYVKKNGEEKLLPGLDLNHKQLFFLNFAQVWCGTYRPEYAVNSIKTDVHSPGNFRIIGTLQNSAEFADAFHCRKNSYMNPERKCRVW

[2] = test system: Mus musculus; test: Antinociceptive effect was determined by mouse hot plate assay after sc administration of the compound; type: functional
Outline: (§1)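 Male CF1 mice (18–23 g) dosed icv or sc; 15 min later placed singly on a copper hot plate held at 55 °C. Latency to jump recorded, cutoff 240 s. MED = minimum effective dose. ED200 = dose doubling jump latency.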

[3] = test system: Opioid receptor; test: Ability to displace tritium-labeled naloxone at opiate receptors, at 10 uM concentration
[4] = test system: Mus musculus; test: Doubling of hotplate jump-latency activity in mouse after subcutaneous administration is determined; type: functional; outline: as §1
[5] = test system: Mus musculus; test: Stretching activity in male CF-1 mice, after the intra peritoneal administration of acetic acid and subcutaneous administration of compound; type: functional
Outline: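 Male CF-1 mice (18–22 g), twelve per dose of agent or vehicle, dosed sc 15 min before ip 3% aqueous acetic acid at 10 mL/kg. Five minutes after irritant, stretching episodes counted over 10 min. ED50 derived from these counts.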

[6] = target: T2, Neprilysin (Oryctolagus cuniculus, UniProt P08049); test: Inhibition of enkephalinase activity in membranes prepared from rabbit
T2 sequence (P08049 whole entry): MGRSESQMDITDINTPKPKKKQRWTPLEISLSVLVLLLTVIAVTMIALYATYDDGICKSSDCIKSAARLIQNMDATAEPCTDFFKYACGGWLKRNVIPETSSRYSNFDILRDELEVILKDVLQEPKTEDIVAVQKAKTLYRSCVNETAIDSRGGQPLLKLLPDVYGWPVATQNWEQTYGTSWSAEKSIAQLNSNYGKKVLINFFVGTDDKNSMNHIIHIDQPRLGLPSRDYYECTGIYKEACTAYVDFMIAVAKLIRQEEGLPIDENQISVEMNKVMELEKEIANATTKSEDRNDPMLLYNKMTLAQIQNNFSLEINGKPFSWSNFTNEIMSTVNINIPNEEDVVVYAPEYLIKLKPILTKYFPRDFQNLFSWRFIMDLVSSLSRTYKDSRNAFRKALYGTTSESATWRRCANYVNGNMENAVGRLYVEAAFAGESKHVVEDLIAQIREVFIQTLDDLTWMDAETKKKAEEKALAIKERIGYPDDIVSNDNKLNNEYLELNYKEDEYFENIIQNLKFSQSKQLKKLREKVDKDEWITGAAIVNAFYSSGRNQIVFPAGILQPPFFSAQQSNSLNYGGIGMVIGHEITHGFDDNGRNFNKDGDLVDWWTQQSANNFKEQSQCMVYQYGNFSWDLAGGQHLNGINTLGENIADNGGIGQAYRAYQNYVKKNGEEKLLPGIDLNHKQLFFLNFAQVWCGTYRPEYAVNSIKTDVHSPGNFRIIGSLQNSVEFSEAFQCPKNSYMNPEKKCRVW
Outline: (§2)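 Rabbit protease 24.11 (15 ng protein) incubated 10 min at 37 °C with [Tyr-3H]Leu-enkephalin plus unlabeled Leu-enkephalin (1 μM final) in 50 mM Tris-HCl, pH 6.5. Stopped with TFA. Tyr-Gly-Gly product separated from substrate by C4 reverse-phase HPLC (isocratic, 0.09% TFA/acetonitrile). Fractions counted by scintillation.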

[7] = target: Mu-type opioid receptor (Mus musculus) (UniProt P42866); test: Ability to displace tritium-labeled naloxone at opioid receptor, at 10 uM concentration
Sequence of Mu-type opioid receptor (Mus musculus) (P42866 whole entry): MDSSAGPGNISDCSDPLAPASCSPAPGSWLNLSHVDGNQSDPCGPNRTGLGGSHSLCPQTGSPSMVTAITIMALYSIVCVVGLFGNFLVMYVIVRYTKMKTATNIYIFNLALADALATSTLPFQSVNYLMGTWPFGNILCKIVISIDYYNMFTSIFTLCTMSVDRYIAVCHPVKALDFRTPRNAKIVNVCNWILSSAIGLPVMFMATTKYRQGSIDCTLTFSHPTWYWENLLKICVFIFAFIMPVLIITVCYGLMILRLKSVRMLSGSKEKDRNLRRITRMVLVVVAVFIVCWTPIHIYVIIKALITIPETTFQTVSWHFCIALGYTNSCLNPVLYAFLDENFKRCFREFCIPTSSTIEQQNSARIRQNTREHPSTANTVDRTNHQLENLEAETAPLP

[8] = target: T3, Aminopeptidase N (Sus scrofa) (UniProt P15145); test: Inhibition of aminopeptidase; IA is inactive
T3 sequence (whole entry): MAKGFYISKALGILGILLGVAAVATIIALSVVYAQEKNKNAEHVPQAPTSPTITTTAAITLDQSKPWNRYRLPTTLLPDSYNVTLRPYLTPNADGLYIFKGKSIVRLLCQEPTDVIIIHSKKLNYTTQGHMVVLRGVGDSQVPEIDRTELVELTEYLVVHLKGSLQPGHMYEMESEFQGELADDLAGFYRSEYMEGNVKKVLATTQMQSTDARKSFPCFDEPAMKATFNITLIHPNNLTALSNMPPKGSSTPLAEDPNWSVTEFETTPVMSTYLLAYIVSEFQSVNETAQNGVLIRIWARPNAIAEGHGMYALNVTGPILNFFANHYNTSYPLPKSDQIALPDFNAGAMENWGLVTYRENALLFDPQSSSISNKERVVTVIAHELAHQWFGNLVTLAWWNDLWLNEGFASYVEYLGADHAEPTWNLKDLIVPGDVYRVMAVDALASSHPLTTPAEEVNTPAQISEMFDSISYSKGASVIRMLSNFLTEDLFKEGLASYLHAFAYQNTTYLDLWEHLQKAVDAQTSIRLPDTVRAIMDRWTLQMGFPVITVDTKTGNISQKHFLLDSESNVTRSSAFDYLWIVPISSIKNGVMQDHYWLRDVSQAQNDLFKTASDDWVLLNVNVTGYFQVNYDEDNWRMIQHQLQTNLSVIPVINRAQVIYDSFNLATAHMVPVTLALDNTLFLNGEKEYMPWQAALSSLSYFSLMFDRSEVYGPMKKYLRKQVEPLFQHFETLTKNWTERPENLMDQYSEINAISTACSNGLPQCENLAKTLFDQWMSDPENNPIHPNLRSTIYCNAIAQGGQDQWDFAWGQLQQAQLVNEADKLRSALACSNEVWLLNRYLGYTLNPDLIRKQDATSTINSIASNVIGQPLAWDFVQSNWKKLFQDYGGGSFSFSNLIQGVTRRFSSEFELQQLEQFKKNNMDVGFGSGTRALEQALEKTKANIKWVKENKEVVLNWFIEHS
Outline: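 Kidney cortex membranes (75 μg protein) incubated 15 min at 37 °C in 50 mM Tris, pH 7.4, with 0.8 mM L-leucine p-nitroanilide (final). Reaction stopped with TCA, tubes centrifuged, p-nitroaniline read as OD at 410 nm.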

[9] = test system: Mus musculus; test: Doubling of hotplate jump-latency activity in mouse after subcutaneous administration of the compound; type: functional
Outline: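 Male CF1 mice (18–23 g) dosed sc; 15 min later placed singly on copper hot plate held at 55 °C. Latency to jump off recorded, cutoff 240 s. ED200 is the dose doubling jump latency.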

[10] = test system: Mus musculus; test: Doubling of hotplate jump-latency activity in mouse after intra cerebro ventricular administration of the compound; type: functional; outline: as §1
[11] = test system: Mus musculus; test: Hot-plate jump-latency activity in mouse 15 minutes after subcutaneous administration; type: functional; settings: sc, 0.25 h, read-out: MED; outline: as §1
[12] = test system: Mus musculus; test: Tail-flick latency observed in CF-1 mice after the administration (3 mg/kg) followed by icv administration of DAEM ([D-Ala2,Met5]enkephalin); type: functional
Outline: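 Male CF-1 mice (20–22 g) given test agent or vehicle sc, then immediately DAEM (1 μg) or vehicle icv. Tail-flick latency read 30 min later, cutoff 10 s; n = 10 per group.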

[13] = test system: Mus musculus; test: Tail-flick latency observed in CF-1 mice after the administration (30 mg/kg) followed by icv administration of DAEM ([D-Ala2,Met5]enkephalin); type: functional
Outline: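 Male CF-1 mice (20–22 g) given test agent or vehicle sc, followed immediately by icv DAEM (1 μg) or vehicle. Tail-flick latency measured 30 min later, cutoff 10 s, n = 10.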

[14] = target: T2, Neprilysin; test: Inhibitory activity against Enkephalinase from rabbit using method 2 is determined.; outline: as §2

IC50 [1] [nM] | SMILES | ED200 [4] [mg/kg] | ED50 ([5]; sc) [mg/kg] | ED200 [10] [µg] | minimal effective dose [11] [mg/kg] | other results
20 | O=C([O-])[C@H](Cc1ccccc1)C[C@@H](Cc1ccccc1)C(=O)NCc1ccc(O)c(O)c1.[Na+] | – | – | – | – | ED200 [2]: >100 mg/kg
12 | O=C(NCc1ccc(O)c(O)c1)C(CS)Cc1ccccc1 (stereo unspecified) | 15 | – | – | – | inhibition [3]: 15%; ED50 [5]: 5 mg/kg
8 | O=C(O)CCNC(=O)[C@H](Cc1ccccc1)C[C@@H](Cc1ccccc1)C(=O)O | – | – | 15 | > 30 | Reaction time [13]: 8.6 s; IC50 [14]: 5 nM

Further lines, the compound ahead of its results:

SMILES | IC50 [1] [nM] | ED200 [4] [mg/kg] | ED50 ([5]; sc) [mg/kg] | ED200 [10] [µg] | minimal effective dose [11] [mg/kg] | other results
COc1cc(CNC(=O)C(CS)Cc2ccccc2)ccc1O (stereo unspecified) | – | 6 | 5.5 | – | – | IC50 [6]: 9 nM; inhibition [7]: 30%; inhibition [8]: inactive
O=C(O)CNC(=O)C(CS)Cc1ccccc1 (stereo unspecified) [THIORPHAN] | – | – | 38 | 75 | 100 | ED200 [9]: >100 mg/kg; Reaction time [12]: 7.5 s
